Experiment [1] has as its target T1, NAD-dependent protein deacetylase sirtuin-2 (Homo sapiens, UniProt Q8IXJ6).
T1 sequence (Q8IXJ6 whole entry): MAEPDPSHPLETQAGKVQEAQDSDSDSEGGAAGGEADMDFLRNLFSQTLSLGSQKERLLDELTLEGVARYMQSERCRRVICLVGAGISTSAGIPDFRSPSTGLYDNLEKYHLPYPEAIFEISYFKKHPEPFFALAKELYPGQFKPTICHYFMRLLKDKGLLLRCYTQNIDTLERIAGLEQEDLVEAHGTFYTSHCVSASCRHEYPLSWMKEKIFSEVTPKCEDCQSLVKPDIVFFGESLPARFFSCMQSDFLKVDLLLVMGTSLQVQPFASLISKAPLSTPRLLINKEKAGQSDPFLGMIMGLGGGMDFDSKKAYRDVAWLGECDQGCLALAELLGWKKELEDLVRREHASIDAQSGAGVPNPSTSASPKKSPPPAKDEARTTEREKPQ
The experiment in a line: Inhibition of human recombinant SIRT2 using Fluor de Lys-SIRT as substrate incubated for 60 mins prior to substrate addition measured after 60 mins by fluorimetric analysis. A digest of the protocol:
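Human recombinant SIRT2 preincubated with 1 mM NAD⁺ and serial compound dilutions for 60 min at 37 °C, then 25 μM Fluor de Lys-SIRT substrate added. Reaction stopped at 60 min with Developer II containing nicotinamide. Fluorescence read 45 min later at ex 360/em 460 nm. % inhibition taken against control wells. IC₅₀ obtained by regression of log[Inh] vs logit % inhibition; means of ≥3 experiments.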

Experiment [2] has as its target T2, NAD-dependent protein deacetylase sirtuin-1 (Homo sapiens, UniProt Q96EB6).
T2 sequence (Q96EB6 whole entry): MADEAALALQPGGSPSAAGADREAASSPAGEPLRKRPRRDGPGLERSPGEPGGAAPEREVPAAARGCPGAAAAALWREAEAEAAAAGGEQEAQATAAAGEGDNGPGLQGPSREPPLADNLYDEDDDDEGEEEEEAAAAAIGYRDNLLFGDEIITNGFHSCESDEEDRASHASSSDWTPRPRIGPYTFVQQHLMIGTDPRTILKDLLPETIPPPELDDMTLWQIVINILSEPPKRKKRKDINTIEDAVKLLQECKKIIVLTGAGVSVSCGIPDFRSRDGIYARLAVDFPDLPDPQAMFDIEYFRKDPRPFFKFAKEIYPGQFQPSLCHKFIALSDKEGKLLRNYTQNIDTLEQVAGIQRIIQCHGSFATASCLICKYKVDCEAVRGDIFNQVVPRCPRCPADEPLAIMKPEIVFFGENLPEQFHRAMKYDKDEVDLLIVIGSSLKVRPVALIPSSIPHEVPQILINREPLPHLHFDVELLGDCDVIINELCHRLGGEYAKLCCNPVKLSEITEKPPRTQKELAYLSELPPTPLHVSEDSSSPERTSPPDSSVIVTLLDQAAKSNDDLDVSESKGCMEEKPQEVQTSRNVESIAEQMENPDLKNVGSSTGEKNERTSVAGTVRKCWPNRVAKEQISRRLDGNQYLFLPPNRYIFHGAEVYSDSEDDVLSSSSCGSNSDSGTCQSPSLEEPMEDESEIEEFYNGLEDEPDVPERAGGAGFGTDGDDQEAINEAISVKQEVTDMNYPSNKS
The experiment in a line: Inhibition of human recombinant SIRT1 using Fluor de Lys-SIRT as substrate incubated for 60 mins prior to substrate addition measured after 60 mins by fluorimetric analysis. A digest of the protocol:
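Human recombinant SIRT1 run the same way: 60 min at 37 °C with 1 mM NAD⁺ and serial compound dilutions, then 25 μM Fluor de Lys-SIRT substrate for 60 min. Stopped with nicotinamide-containing Developer II and read 45 min later at ex 360/em 460 nm. IC₅₀ from logit regression of % inhibition vs control; means of ≥3 experiments.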

Each structure is given as a SMILES string.

Consider `NC(=O)c1ccccc1Nc1ccc(NC(=O)c2ccccc2)cc1`, for which the IC50 (commonly the point on the concentration scale where inhibition reaches its midpoint) in experiment [1] was 17 µM; in experiment [2] it was more than 100 µM. Regarding `NC(=O)c1ccccc1Nc1cccc(/C=C/C(=O)O)c1`, in experiment [1], the IC50 is more than 100 µM.

Regarding `NC(=O)c1ccccc1Nc1cccc(C(=O)Nc2ccccc2)c1`, the values for the IC50 in experiment [1] and in experiment [2] were 83 µM and more than 100 µM, respectively. For `NC(=O)c1ccccc1Nc1ccc(C(=O)Nc2ccccc2)cc1`, in that order: 23 µM and more than 100 µM. For `Cc1ccccc1CCOc1cccc(Nc2ccccc2C(N)=O)c1`, in that order: 1.8 µM and more than 100 µM. Regarding `NC(=O)c1ccccc1Nc1ccccc1` [ANILINOBENZAMIDE], in experiment [1], the IC50 was more than 100 µM. Regarding `NC(=O)c1ccccc1Nc1cccc(OCCc2ccccc2C(F)(F)F)c1`, the IC50 in experiment [1] is 3.1 µM; in experiment [2], more than 100 µM.

Take `NC(=O)c1ccccc1Nc1cccc(OCCc2ccccc2Cl)c1`: the results for the IC50 in experiment [1] and in experiment [2] were 1.5 µM and more than 100 µM, respectively. For `NC(=O)c1ccccc1Nc1ccc(NC(=O)c2ccncc2)cc1` the same measures were more than 100 µM and more than 100 µM. For `CC(C)COc1cccc(Nc2ccccc2C(N)=O)c1` the same measures were 30 µM and more than 300 µM. For `CSc1ccc(Nc2ccccc2C(N)=O)cc1`, in experiment [1], the IC50 is more than 100 µM. `NC(=O)c1ccccc1Nc1cccc(C(=O)O)c1`: the IC50 in experiment [1] and in experiment [2] was more than 100 µM each time.

With `NC(=O)c1ccccc1Nc1ccc(-c2ccccc2)cc1`, the IC50 in experiment [1] and in experiment [2] was more than 100 µM each time. Turning to `NC(=O)c1ccccc1Nc1cccc(OCCc2cccc(Cl)c2)c1`, the IC50 was 2 µM in experiment [1] and more than 100 µM in experiment [2]. For `NC(=O)c1ccccc1Nc1ccc(/C=C/c2ccccc2)cc1` the same measures were more than 300 µM and more than 100 µM.

Consider `CC(C)C(=O)Nc1ccc(Nc2ccccc2C(N)=O)cc1`, for which the IC50 in experiment [1] and in experiment [2] was more than 100 µM in each case.

Turning to `COC(=O)c1ccc(Nc2ccccc2C(N)=O)cc1`, the IC50 is 83 µM in experiment [1] and more than 100 µM in experiment [2]. For `CN(C(=O)c1ccccc1)c1cccc(Nc2ccccc2C(N)=O)c1` the same measures were more than 100 µM and more than 100 µM. For `NC(=O)c1ccccc1Nc1cccc(NC(=O)c2ccccc2)c1`, in that order: 57 µM and more than 100 µM.

As to `CN(C(=O)c1ccc(Nc2ccccc2C(N)=O)cc1)c1ccccc1`, the IC50 was 69 µM in experiment [1] and more than 100 µM in experiment [2]. Regarding `NC(=O)c1ccccc1Nc1cccc(C(F)(F)F)c1`, the IC50 in experiment [1] stood at 100 µM. Still for that read-out and setting: then `NC(=O)c1ccccc1NCc1ccccc1`, with more than 100 µM. Turning to `CN(C(=O)Cc1ccccc1)c1cccc(Nc2ccccc2C(N)=O)c1`, the IC50 in experiment [1] and in experiment [2] was more than 100 µM in each case. Consider `NC(=O)c1ccccc1Nc1ccc2ccccc2c1`, for which the IC50 in experiment [1] and in experiment [2] was more than 100 µM in each case. Regarding `NC(=O)c1ccccc1Nc1cccc(-c2ccccc2)c1`, the IC50 in experiment [1] is 33 µM.

As to `Cc1cccc(CCOc2cccc(Nc3ccccc3C(N)=O)c2)c1`, the IC50 is 1.8 µM in experiment [1] and more than 100 µM in experiment [2].

For `NC(=O)c1ccccc1Nc1ccc(C(=O)O)cc1`, the IC50 in experiment [1] was more than 100 µM.

As to `NC(=O)c1ccccc1Nc1cccc(CCC(=O)O)c1`, the IC50 in experiment [1] is more than 100 µM; in experiment [2] it was 93 µM.

As for `CC(C)(C)c1ccc(Nc2ccccc2C(N)=O)cc1`, the IC50 in experiment [1] was more than 100 µM.

In the case of `CN(Cc1ccccc1)C(=O)c1cccc(Nc2ccccc2C(N)=O)c1`, the IC50 in experiment [1] was 40 µM; in experiment [2], more than 100 µM. For `CN(C)C(=O)c1ccccc1Nc1ccccc1` the same measures were more than 100 µM and more than 100 µM. On to `NC(=O)c1ccccc1Nc1cccc(OCCc2cccc(C(F)(F)F)c2)c1`, for which the values for the IC50 in experiment [1] and in experiment [2] were 2.1 µM and more than 100 µM, respectively. Take `NC(=O)c1ccccc1Nc1cccc(Oc2ccccc2)c1`: in experiment [1], the IC50 was determined as 25 µM. As for `CNC(=O)c1ccccc1Nc1ccccc1`, the IC50 in experiment [1] and in experiment [2] was more than 100 µM each time. Take `NC(=O)c1ccccc1Nc1cccc(OCCc2ccc(Cl)cc2)c1`: the half-inhibitory concentration (IC50) is 0.83 µM in experiment [1] and more than 100 µM in experiment [2]. For `NC(=O)c1ccccc1Nc1cccc(OCC2CCCCC2)c1` the same measures were 24 µM and 210 µM.

With `NC(=O)c1ccccc1Sc1ccccc1`, in experiment [1], the IC50 was more than 100 µM. `NC(=O)c1ccccc1Nc1cccc(NC(=O)Cc2ccccc2)c1`: the figures for the IC50 in experiment [1] and in experiment [2] were 74 µM and more than 100 µM, respectively. For `NC(=O)c1ccccc1Nc1ccc(NC(=O)C2CCNCC2)cc1`, in that order: 53 µM and more than 100 µM. For `Cc1ccc(CCOc2cccc(Nc3ccccc3C(N)=O)c2)cc1` the same measures were 1.6 µM and more than 100 µM. For `NC(=O)c1ccccc1Nc1ccc(NC(=O)c2cccnc2)cc1`, in that order: 38 µM and more than 100 µM. For the compound `COC(=O)c1cccc(Nc2ccccc2C(N)=O)c1`, the IC50 in experiment [1] and in experiment [2] was more than 100 µM in each case. Regarding `COC(=O)/C=C/c1cccc(Nc2ccccc2C(N)=O)c1`, the IC50 in experiment [1] came out at 32 µM. Take `NC(=O)c1ccccc1Nc1ccc(NC(=O)C2CCCCC2)cc1`: the IC50 in experiment [1] is 25 µM; in experiment [2], more than 100 µM.

Consider `NC(=O)c1ccccc1Nc1ccc(C(F)(F)F)cc1`, for which the IC50 in experiment [1] was 69 µM.

For `CN(C(=O)c1ccccc1)c1ccc(Nc2ccccc2C(N)=O)cc1`, the figures for the IC50 in experiment [1] and in experiment [2] were more than 300 µM and more than 100 µM, respectively. For `CC(=O)Nc1ccc(Nc2ccccc2C(N)=O)cc1` the same measures were 77 µM and more than 100 µM.

Take `NC(=O)c1ccccc1Nc1cccc(OCc2ccccc2)c1`: the IC50 in experiment [1] was 54 µM; in experiment [2], more than 300 µM. For `NC(=O)c1ccccc1Nc1ccc(CCc2ccccc2)cc1` the same measures were 88 µM and more than 100 µM. For `COc1ccc(Nc2ccccc2C(N)=O)cc1`, in that order: 80 µM and more than 100 µM.

Take `NC(=O)c1ccccc1Nc1ccc(NC(=O)c2ccccn2)cc1`: the IC50 in experiment [1] and in experiment [2] was more than 100 µM each time.

In the case of `NC(=O)c1ccccc1Nc1cccc(OCCc2ccc(C(F)(F)F)cc2)c1`, the results for the IC50 in experiment [1] and in experiment [2] were 1.4 µM and more than 100 µM, respectively. For `Cc1ccc(Nc2ccccc2C(N)=O)cc1`, in that order: 60 µM and more than 100 µM.

For the compound `NC(=O)c1ccccc1Nc1cccc(OCCc2ccccc2Br)c1`, the IC50 in experiment [1] was 1.1 µM; in experiment [2] it was more than 100 µM. For `NC(=O)c1ccccc1Nc1cccc(C(=O)NCc2ccccc2)c1`, in that order: 39 µM and more than 100 µM.

Take `NC(=O)c1ccccc1Nc1ccc(/C=C\c2ccccc2)cc1`: the IC50 in experiment [1] is 20 µM; in experiment [2] it was more than 100 µM.

`NC(=O)c1ccccc1Nc1ccc(Oc2ccccc2)cc1`: the IC50 in experiment [1] and in experiment [2] was more than 100 µM in each case. As for `CN(c1ccccc1)c1ccccc1C(N)=O`, the IC50 is more than 100 µM in experiment [1] and 75 µM in experiment [2]. For `NC(=O)c1ccccc1Nc1cccc(OCCc2ccccc2F)c1`, in that order: 2 µM and more than 100 µM. With `N#Cc1ccc(Nc2ccccc2C(N)=O)cc1`, the IC50 in experiment [1] came to 93 µM. On to `NC(=O)c1ccccc1Nc1cccc(OCCc2ccc(F)cc2)c1`, for which the IC50 in experiment [1] was 2.7 µM; in experiment [2], more than 100 µM. In the case of `NC(=O)c1ccccc1Nc1ccc(Cl)cc1`, the IC50 in experiment [1] is more than 100 µM; in experiment [2], 56 µM.

As for `NC(=O)c1ccccc1Nc1cccc(CO)c1`, the IC50 in experiment [1] is more than 100 µM. Same read-out and setting: then `Cc1cccc(Nc2ccccc2C(N)=O)c1`, with 72 µM.

Take `NC(=O)c1ccccc1Nc1cccc(CCO)c1`: the IC50 in experiment [1] was more than 100 µM. On the same count and under the same terms, under `COC(=O)CCc1cccc(Nc2ccccc2C(N)=O)c1` stands 93 µM.
